Screening data deposited in PubChem by several laboratories.
A selection: hits, their analogues and other compounds. The true share with any hit is near 12%.
PKD1 inh – inhibitors of human PKD1 kinase; Q15139; PKD1 kinase fluorescence polarization assay; inhibition, % (concentration not given with the values); 200,000 tested, 0.056% active
CHOP inhibitor – CHOP inhibition in unfolded protein response | CHO-K1 CHOP-promoter luciferase, tunicamycin-induced, 15-18 h | inhibition, % at 10 µM | 220,000 tested, 3.8% active;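 active means compounds that reduced the stress-induced luciferase reporter signal by more than about 70% of percent inhibition, limit read from the data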
Arbovirus inh – arbovirus infection inhibition; inhibition, % at 10 µM; arbovirus infection cell-based antiviral screen; 200,000 tested, 0.37% active; in the data active means inhibition above about 30%
Rad51 HR inh – blocks human Rad51 in homologous recombination; inhibition, % at 10 µM; AID 1385; hRad51 DNA strand exchange, fluorescence dequenching; 200,000 tested, 0.085% active; Q06609;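 active means inhibition above 40% at the single screening dose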
Target sequence (Q06609 whole entry, looked up): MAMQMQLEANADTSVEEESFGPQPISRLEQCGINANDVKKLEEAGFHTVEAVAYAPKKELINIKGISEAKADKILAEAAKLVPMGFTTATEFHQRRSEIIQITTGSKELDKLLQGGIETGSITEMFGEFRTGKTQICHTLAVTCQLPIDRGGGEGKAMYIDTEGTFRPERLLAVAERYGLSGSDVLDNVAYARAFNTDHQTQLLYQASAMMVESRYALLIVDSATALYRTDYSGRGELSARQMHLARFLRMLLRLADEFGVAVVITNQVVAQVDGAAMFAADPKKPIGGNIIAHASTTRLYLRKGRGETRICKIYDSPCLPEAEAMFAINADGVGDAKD
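Material: Human Rad51 nucleoprotein filaments preassembled on unlabelled ssDNA | Also added: Labelled 47-mer dsDNA for strand exchange | Dosing: Single dose, 10 µM final compound | Schedule: 30-min compound preincubation and 15-min exchange, both room temperature | Technique: Fluorescence dequenching at 485/520 nm | Measure: Percent inhibition relative to plate controls and blanks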
L major viab – Leishmania major promastigote growth inhibition. Leishmania major promastigotes, resazurin fluorescence viability. 200,000 tested, 9% active. inhibition, % at 10 µM;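 further: promastigotes grown with compound for 44 hours at 28 °C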
Wee1 degr inh – blocks degradation of human Wee1 kinase; P30291; HeLa Luc-Wee1K328M stability, luciferase luminescence; 100% = proteasome inhibitor MG132 effect; reporter increase, % at 5 µM; 220,000 tested, 1.2% active; AID 1321;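 active means activation above the mean of all tested compounds plus 3 SD, set per screening run, cut at about 8.8% in these data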;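 further: cells exposed to compound for 20 h before luminescence read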
Lmaj promast 1uM – blocks Leishmania major promastigote growth at 1 uM, repeat screen; shares compounds with L major viab; L. major promastigote growth, resazurin fluorescence, 48 h; inhibition, % at 1 µM; 1,100 tested, 13% active;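 active means inhibition above about 50% in both repeat tests, limit read from the data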
A number is an active result; – = inactive; ? = inconclusive; · = not tested or not shown. Unless noted, no stated cut-off is given here; in the data, active means inhibition above about 50%; inactive means the rest.

SMILES	PKD1 inh	CHOP inhibitor	Arbovirus inh	Rad51 HR inh	L major viab	Wee1 degr inh	Lmaj promast 1uM
CCCCNC(=O)CCC(=O)Nc1ccc2nc(N3CCC(C)CC3)cc(C)c2c1	–	–	–	–	–	–	·
COc1ccc(N2C3=[N+](CC2(C)O)c2ccccc2CC3)cc1 (stereo unspecified)	–	–	–	–	90	–	–
Cc1nn(C)c(Oc2cccc(Cl)c2)c1C(=O)Nc1ccc(F)cc1	–	–	–	–	–	–	·
Cc1ccc2nc(C(O)C(O)c3nc4ccc(C)cc4[nH]3)[nH]c2c1 (stereo unspecified)	–	–	–	–	–	–	·
CCOC(=O)c1nnn(-c2nonc2-n2cccc2)c1CN1CCC(C)CC1	–	–	–	–	–	–	·
Cc1cc(-c2csc(NC(=O)c3cccc(S(=O)(=O)N(C)C)c3)n2)c(C)n1-c1ccccc1	–	–	–	–	–	–	·
Cc1cc(C)c(C(=O)CSC2=NC(N)=C(C#N)C3(CCCCC3)C2C(N)=O)cc1C (stereo unspecified)	–	–	–	–	64	–	–
CC1=Nc2ccccc2/C1=C/c1sc(=N)n(-c2nccs2)c1O	–	–	–	–	100.4	–	–
CCC(CC)NC(=O)/C=C/c1ccccc1Cl	–	–	–	–	–	–	·
Cc1cc(C)c(S(=O)(=O)c2c(C)cccc2C)c(OCC(C)C)n1	–	74	–	–	96	–	?
O=[N+]([O-])c1cc([N+](=O)[O-])c2n[nH]c(-c3ccccc3)c2c1	–	71.8	–	–	98.2	–	53.5
Cc1ccc2c(c1)C1CN(C)CCC1N2C(=S)NC(=O)c1ccc(Br)cc1 (stereo unspecified)	–	–	–	–	99.3	–	–
CC(=O)c1c(-c2ccc(C)cc2)nc2c3ccccc3ccn12	–	–	–	–	58.5	–	–
CCC(C)NC(=O)CNC(=S)N(Cc1ccccc1)Cc1cccnc1 (stereo unspecified)	–	–	–	–	75	–	–
CC1=CC(C)C2(COC(c3ccc[n+](C)c3)OC2)C(C)C1 (stereo unspecified)	–	–	–	–	99.8	–	–
Cc1ccc(CNCC(=O)Nc2ccc(N3CCOCC3)cc2)cc1	·	–	·	–	·	–	·
Cc1ccc2nc(/C(C#N)=C\c3ccc(N4CCCCC4)c([N+](=O)[O-])c3)[nH]c2c1	–	79.0	–	–	97.3	–	–
O=C(CCNC(=O)c1ccccc1Cl)Nc1nnc(C2CC2)s1	–	–	–	–	–	–	·
Cc1ccc2nc(Cl)c3nnnn3c2c1	–	105.1	–	–	100.2	–	92.7
Cc1c([N+](=O)[O-])nnn1-c1cc(Cl)cc(Cl)c1	–	–	–	–	50.1	–	–
COC(=O)c1cc2ccsc2n1Cc1nc(-c2ccc(OC)cc2)oc1C	–	–	–	–	99.9	–	93.5
CN1CCN(S(=O)(=O)c2ccc(NC(=S)NC(=O)c3ccc(Cl)cc3)cc2)CC1	–	–	48.6	·	85.4	–	–
Cc1ccc(NC(=O)C2CC(=O)Nc3ncnn32)c(C)c1 (stereo unspecified)	·	–	·	–	·	–	·
C=C(C)C1CC=C(C)/C(=N/NC(=O)COc2ccccc2Cl)C1 (stereo unspecified)	–	–	–	–	–	–	·
Cc1cc(C)c(C(=O)c2ccc(C(=O)N(C(C)C)C(C)C)cc2)c(C)c1	–	94	–	–	86	–	–
SMILES	PKD1 inh	CHOP inhibitor	Arbovirus inh	Rad51 HR inh	L major viab	Wee1 degr inh	Lmaj promast 1uM
COc1ccc(/C=C/C=N/NC(=O)COc2ccc(OC)cc2)cc1	–	–	–	–	–	–	·
CCc1ccc(OS(=O)(=O)c2cn(C)c(=O)n(C)c2=O)cc1	–	–	–	–	–	–	·
Cc1[nH]n(-c2ccccc2)c(=O)c1C(c1ccccc1C(=O)O)c1c(C)[nH]n(-c2ccccc2)c1=O	–	–	–	·	–	–	·
NS(=O)(=O)c1ccc(N/N=C/c2cn(-c3ccccc3)nc2-c2cccs2)c([N+](=O)[O-])c1	–	–	–	–	–	–	·
COC(=O)c1c(NC(=O)c2c(C)noc2C)sc2c1CCCCCC2	–	–	–	–	–	–	·
CCOC(=O)c1c(C)[nH]c(C)c1C(=O)COC(=O)/C=C/c1cccc(F)c1	–	–	–	–	–	–	·
CCOC(=O)c1[nH]c(C)c(C(=O)N2CCN(c3ccccc3)CC2)c1C	–	–	–	–	–	–	·
O=C(Nc1ccc(NC(=S)NC(=O)c2cccs2)cc1)c1ccccc1	–	–	–	–	–	–	·
COc1ccc2cc(/C(C)=N/NC(=O)c3cc(-c4cccnc4)nc4ccccc34)ccc2c1	–	–	–	–	–	–	·
CCC(=O)N/N=C(\C)CC(=O)Nc1ccc2c(c1)OCCO2	–	–	–	–	–	–	·
Cc1cccc(C)c1NC(=O)C(NC(=O)CN1C(=O)c2ccccc2C1=O)c1ccccc1 (stereo unspecified)	–	–	–	–	–	–	·
CC1=Nc2cccc3cccc(c23)N1	–	–	–	–	99.8	–	–
COC(=O)c1ccc(CSc2nnnn2Cc2ccccc2)cc1	–	–	–	–	97	–	–
NC(=O)CN(N=Nc1cccc([N+](=O)[O-])c1)c1cccc([N+](=O)[O-])c1	–	–	–	–	55.0	–	–
O=S(=O)(c1ccc(-c2csc(-c3cccnc3)n2)cc1)N1CCCCC1	–	–	–	–	78.3	–	–
CCc1ccc2[nH]c(=O)c(CN(CCCN3CCOCC3)C(=O)Nc3ccc(Cl)cc3)cc2c1	–	–	–	–	79	–	–
CC(=NCCN1CCN(C(C)=C2C(=O)c3ccccc3C2=O)CC1)C1=C(O)CC(C)(C)CC1=O	–	–	–	–	–	–	·
CCC(=O)N1CCc2cc(S(=O)(=O)CCC(=O)Nc3ccc(C)c(F)c3)ccc21	–	–	–	–	–	–	·
Cc1ccccc1NC(=O)CCN1CCc2ccccc2C1	–	–	–	–	–	–	·
COCC(C)n1c(SCc2cc(=O)n3cc(C)ccc3n2)nc2ccccc2c1=O (stereo unspecified)	–	–	–	–	–	–	·
CN(C(=O)c1ccc2c(c1)SC1=NS(=O)(=O)CCN12)C(c1ccccc1)c1ccccc1	–	–	–	–	74.7	–	–
Cc1cccc2c(CC(=O)O)noc12	–	–	–	–	79	–	–
CCOc1cc(/C=N\NC(N)=O)cc(Br)c1OC(C)C	–	–	–	–	–	–	·
O=C(O)c1ccccc1C(=O)Nc1ccc(Br)c2cccnc12	–	–	–	–	–	–	·
C=CCc1c(C)nc(SC)nc1Nc1ccc(C)cc1	–	–	–	–	97.1	–	–
Cc1ccc(CN=C2Nc3ccccc3CS2)cc1	–	–	–	–	86.3	–	–
Nc1nc(-c2ccccc2)nn1C(=O)Cc1ccccc1	–	–	–	–	–	–	·
Cc1ccc(-c2onc3ccc(C=O)cc23)cc1	–	–	–	–	81	–	–
Cc1cc(C)c(NC(=S)N(C)C)c(C)c1	·	–	·	–	·	–	·
O=C(Nc1ccccc1C(=O)NC1CCCC1)NC1CCCC1	–	–	–	–	–	–	·
